Only some compounds are listed: those with a hit (about 3.1% of all), similar ones and a draw of the others.
KCNQ1 inh: inhibitors of human KCNQ1 channel, primary screen, cell-based, thallium flux, high-throughput. Potassium voltage-gated channel subfamily KQT member 1 (Homo sapiens), P51787. CHO-K1 KCNQ1, FluxOR thallium flux fluorescence; active compounds read high. B-score at 10 µM. 1.3% of 310,000 active. AID 2642, 2010;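 active = compounds whose thallium flux B-score, printed positive for inhibition, exceeds three library SD while starting fluorescence stays within three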;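 note: channel opened by potassium depolarization with thallium stimulus after 20 min compound exposure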
KCNK3 block: human KCNK3 channel inhibitors, primary screen, CHO cells, FluxOR thallium flux, B-score; Potassium channel subfamily K member 3 (Homo sapiens), O14649; FluxOR fluorescence; active compounds read low; B-score at 10 µM; 0.84% of 340,000 active; AID 602410, 2012;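 active = B-score under library mean minus 4 SD, starting fluorescence ratio at most library mean plus 5 SD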;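 note: more negative B-score means stronger inhibition of thallium flux through KCNK3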
Target sequence (O14649 whole entry, looked up): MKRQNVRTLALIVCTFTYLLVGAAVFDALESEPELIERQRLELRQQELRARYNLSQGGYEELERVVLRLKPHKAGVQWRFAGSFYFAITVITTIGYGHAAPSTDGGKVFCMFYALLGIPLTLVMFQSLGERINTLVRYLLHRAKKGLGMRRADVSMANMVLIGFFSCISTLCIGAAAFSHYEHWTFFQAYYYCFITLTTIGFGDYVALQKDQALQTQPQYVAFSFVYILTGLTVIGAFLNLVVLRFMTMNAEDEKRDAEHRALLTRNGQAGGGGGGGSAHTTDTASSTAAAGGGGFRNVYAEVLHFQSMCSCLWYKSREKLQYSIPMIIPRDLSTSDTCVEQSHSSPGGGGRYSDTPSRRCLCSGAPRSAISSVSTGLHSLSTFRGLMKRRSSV
KCNQ1 pot: potentiators or activators of KCNQ1 channel, primary screen, cell-based, thallium flux, high-throughput | CHO-K1 KCNQ1, thallium flux FluxOR fluorescence; active compounds read high | B-score at 10 µM | 0.35% of 310,000 active | AID 2648, 2010;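 active = fluorescence ratio B-score, a plate-corrected score, at least three library SD, with initial intensity B-score within 5 SD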
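Medium – assay buffer, equal DMSO in all wells · Material – CHO-K1 cell line with stable KCNQ1 potassium channel expression · Signal – kinetic FluxOR thallium fluorescence, 10-s 1-Hz baseline, 110-s post-stimulus read · Compound – single concentration per compound, DMSO matched to controls · Schedule – 37 °C overnight plating, 90-min dark dye load, 20-min compound pretreatment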
KCNK9 block: KCNK9 potassium channel inhibitors, primary screen, HEK293 cells, thallium flux; AID 488922, 2010; 1.2% of 310,000 active; B-score at 10 µM; FluxOR thallium flux fluorescence; active compounds read low; Potassium channel subfamily K member 9 (Homo sapiens), Q9NPC2;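 active = ratio B-score over 3 SD below the library mean, with starting fluorescence within 5 SD of its mean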;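 note: negative B-score means less thallium flux so channel inhibition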
hERG protect: hERG rescue from dofetilide block, primary screen, cell-based, CHO-hERG, FluxOR thallium flux, dofetilide IC70. Voltage-gated inwardly rectifying potassium channel KCNH2 (Homo sapiens), Q12809. dofetilide IC70 present. activation (rescue from dofetilide block), less the hit threshold, % at 10 µM. 0.51% of 310,000 active. AID 1511, 2009;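 active = activation above the mean of controls blocked by dofetilide plus 5 SD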;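 note: thallium influx through hERG after potassium depolarization seen as dye fluorescence rise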
The depositor's hits bear a star; i = inactive; x = no result given.

SMILES	KCNQ1 inh	KCNK3 block	KCNQ1 pot	KCNK9 block	hERG protect
Cc1ccc(S(=O)(=O)Nc2c(C)[nH]c(=O)[nH]c2=O)cc1C	i	i	i	i	5.0*
CCc1ccc(C(=O)COC(=O)c2ccccc2OC)cc1	i	i	i	i	-8.0
O=C1S/C(=C/c2ccc(N3CCOCC3)o2)C(=O)N1Cc1ccc(F)cc1	i	i	i	i	-11.8
O=C(NNC(=S)Nc1cccc(Cl)c1)c1ccccc1OC(F)F	9*	i	i	i	-15.3
CCCCn1nc(NC(=O)CC)c2cc3cc(OC)ccc3nc21	i	i	i	i	-2.6
O=C(NNC(=O)c1cc(-c2cccnc2)nc2ccccc12)Nc1ccc(Cl)cc1	12*	i	i	i	-39.9
CCOc1ccc(NC(=S)NS(=O)(=O)c2cc(Br)ccc2OCC)cc1	i	i	i	i	7.1*
CCOC(=O)c1c(-c2ccccc2)csc1NC(=S)NC	i	i	38*	i	8.9*
Nc1ncncc1-c1ccc2ccccc2c1	i	i	i	i	-15.4
Cc1ccc(NC(=O)c2c(Cl)n(C)c3ccccc23)cc1	i	i	i	-7.14*	-3.5
Cc1ccc(C(C#N)c2ccc3c(C(F)(F)F)cc(C(F)(F)F)nc3n2)cc1 (stereo not drawn)	i	i	43*	i	10.3*
Cc1ccc(C)c(OCC(=O)Nc2ccc(S(=O)(=O)Nc3onc(C)c3C)cc2)c1	i	i	i	i	-3.4
C=C1C(=O)C2=CC1CCC(=O)C1(C)CCC(OC(C)=O)C(C)(C)C1CC2O (stereo not drawn)	x	i	x	x	x
COC(=O)C1CCN(S(=O)(=O)c2ccc(NC(C)=O)cc2)CC1	i	i	i	i	-5.0
CCN(C(=O)c1cc2c(=O)n3cccc(C)c3nc2n1CCCOC)C1CCCCC1	i	-11.2*	i	i	-14.4
COc1ccc(/C=C(/C(=O)c2cccs2)N2C=CC=CC2=C(C#N)C#N)cc1	11*	i	i	i	-29.4
CC1(C)C(=O)Nc2ccccc2N1C(=O)COC(=O)CNS(=O)(=O)c1ccc(Br)cc1Cl	x	i	x	x	x
CCSc1ccccc1C(=O)NCCCn1ccnc1	i	i	i	i	4.8*
O=C(N/N=C/c1coc2ccccc2c1=O)c1cc(Br)c(O)c(Br)c1	8*	i	i	i	-30.4
CCC(C)NC(=O)c1cc(Cl)c(NC(=O)C2=C(C)OCCS2)cc1OC (stereo not drawn)	i	i	44*	i	-3.9
Cc1ccc(NC(=O)COC(=O)c2ccc(C)c(S(=O)(=O)N3CCOCC3)c2)cc1	x	i	x	x	x
CSc1nc(NCc2ccco2)c2c3c(sc2n1)CN(C)CC3	i	x	i	i	-17.3
O=C(N/N=C/c1coc2ccccc2c1=O)c1ccncc1	i	i	i	i	-8.9
Cc1ccc(C(=O)Nc2ccc3c(c2)C(=O)N(C)C3=O)c(C)c1	i	i	i	i	-11.1
CN(C)c1ccc(/C=C/c2nc3ccccc3c(=O)n2CCO)cc1	6*	i	i	i	-18.0
SMILES	KCNQ1 inh	KCNK3 block	KCNQ1 pot	KCNK9 block	hERG protect
CCOC(=O)N1CCN(C(=O)c2cc3c(s2)-c2c(C)cccc2OC3)CC1	i	i	i	i	-4.0
Fc1ccccc1-c1cc2ccccc2cn1	x	i	x	x	x
CCNC(=S)NNC(=O)c1csc2c1CCC(C)C2 (stereo not drawn)	i	i	i	i	-5.7
C/C(=N\NC(=O)c1ccc(-c2ccccc2)cc1)C1C(=O)c2ccccc2C1=O	7*	i	i	i	-24.4
Cc1ccc(C(=O)NCC2CCCO2)cc1[N+](=O)[O-] (stereo not drawn)	i	i	i	i	4.7*
Cc1ccc(OCCNC(=O)c2ccccc2SCC(=O)N2CCCC2)cc1	i	i	i	i	-11.5
COC(=O)c1cc(-c2c(-c3ccc4c(c3)OCO4)noc2-c2ccsc2)cc([N+](=O)[O-])c1	i	i	i	i	-1.1
Cc1ccc(C(=O)NCC(c2ccco2)N2CCc3ccccc3C2)cc1C (stereo not drawn)	i	i	i	i	-17.5
O=C(Nc1cccc(S(=O)(=O)NCc2ccco2)c1)c1cc(-c2ccc(F)cc2)nc2ccccc12	7*	i	i	i	-9.6
Cc1cc(N/N=C/c2c(O)ccc3ccccc23)nc(-c2ccccc2O)n1	10*	i	i	i	-12.5
CC(C)(C)n1nnnc1C(c1ccncc1)N1CCN(c2ccc(O)cc2)CC1 (stereo not drawn)	i	i	i	i	-6.6
CC1(C)SC(=S)N(/N=C/c2ccc(O)cc2)C1N(O)C(=O)Nc1ccc([N+](=O)[O-])cc1 (stereo not drawn)	10*	i	i	i	-13.6
Cc1cccc(NC(=O)CSCC(=O)N(CCC(C)C)c2c(N)n(Cc3ccccc3)c(=O)[nH]c2=O)c1	i	i	i	i	-10.4
O=Nc1c(O)n(Cc2ccc(Cl)cc2)c2ccccc12	i	i	i	i	-6.7
CCc1ccc2c(Cl)c(C(=O)N/N=C/c3c[nH]c4ccccc34)sc2c1	6*	i	i	i	-9.2
CCCc1nc(SCC(=O)Nc2cc(Cl)ccc2OC)c2c(=O)n(C)c(=O)n(C)c2n1	i	x	14*	i	-9.8
CN(CCCNC(=O)CCCOc1cc(=O)n(C)c2ccccc12)Cc1ccccc1	i	i	8*	i	-7.5
CCOc1cc(N2CCOCC2)c(OCC)cc1NC(=O)CCC1CCCC1	i	i	i	i	6.9*
N#C/C(=N\Nc1ccc(Cl)cc1)C(N)=S	6*	i	i	i	-12.2

Bioassay records (PubChem)
